The source made the active and inactive calls. The calls are words filed in the database; no cut-off is given here.
Tests used:
[1] = tested on: Respiratory syncytial virus; assay: Antiviral activity against RSV infected in human cervix carcinoma cells assessed as inhibition of virus-induced cytopathic effect at 0.32 to 100 uM; assay type: functional, organism-based
Summary of the method: (§1)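 Confluent cell cultures were infected with 100 CCID50 of virus in the presence of test compound at 100, 40, 8, 1.6 and 0.32 μM. Cytopathic effect was scored once it was complete in untreated infected controls.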

Coxsackievirus B4 [2] = assay: Antiviral activity against Coxsackievirus B4 infected in human cervix carcinoma cells assessed as inhibition of virus-induced cytopathic effect at 0.32 to 100 uM; assay type: functional, organism-based; summary of the method: as §1
L1210 = assay: Cytostatic activity against mouse L1210 cells after 2 days by coulter counter analysis; assay type: functional, cell-based; conditions: L1210, 48 h
Summary of the method: (§2)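 300,000–500,000 cells/ml mixed 1:1 with compound dilutions and incubated at 37 °C for 2 days (L1210) or 3 days (CEM, HeLa). Cell number counted with a Coulter counter; HeLa trypsinized before counting.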

CCRF-CEM = assay: Cytostatic activity against human CEM cells after 3 days by coulter counter analysis; assay type: functional, cell-based; conditions: 72 h; summary of the method: as §2
HeLa = assay: Cytostatic activity against human HeLa cells after 3 days by coulter counter analysis; assay type: functional, cell-based; conditions: 72 h; summary of the method: as §2
HCT-116 = assay: Cytostatic activity against human HCT116 cells after 72 hrs by MTT assay; assay type: functional, cell-based; conditions: HCT-116, 72 h
Summary of the method: (§3)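 Monolayers in DMEM with 10% FBS, 2 mM L-glutamine and penicillin/streptomycin, 37 °C, 5% CO2. Seeded at 1–3 × 10^4 cells/ml, then compound added in tenfold dilutions (10⁻⁸–10⁻⁴ M) for 72 h. MTT read at 570 nm; percent growth taken against time-zero and untreated controls. IC50 by linear regression; quadruplicate, at least two experiments.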

MCF7 = assay: Cytostatic activity against human MCF7 cells after 72 hrs by MTT assay; assay type: functional, cell-based; conditions: MCF7, 72 h; summary of the method: as §3
NCI-H460 = assay: Cytostatic activity against human NCI-H460 cells after 72 hrs by MTT assay; assay type: functional, cell-based; conditions: NCI-H460, 72 h; summary of the method: as §3
Human alphaherpesvirus 1 = assay: Antiviral activity against HSV1 KOS infected in human lung fibroblast assessed as inhibition of virus-induced cytopathic effect at 0.32 to 100 uM; assay type: functional, organism-based; summary of the method: as §1
Human alphaherpesvirus 2 = assay: Antiviral activity against HSV2 G infected in human lung fibroblast assessed as inhibition of virus-induced cytopathic effect at 0.32 to 100 uM; assay type: functional, organism-based; conditions: strain G; summary of the method: as §1
Vaccinia virus = assay: Antiviral activity against Vaccinia virus infected in human lung fibroblast assessed as inhibition of virus-induced cytopathic effect at 0.32 to 100 uM; assay type: functional, organism-based; conditions: Orthopoxvirus vaccinia
[3] = tested on: Vesicular stomatitis virus; assay: Antiviral activity against VSV infected in human lung fibroblast assessed as inhibition of virus-induced cytopathic effect at 0.32 to 100 uM; assay type: functional, organism-based
Human respirovirus 3 = assay: Antiviral activity against Parainfluenza virus 3 infected in african green monkey Vero cells assessed as inhibition of virus-induced cytopathic effect at 0.32 to 100 uM; assay type: functional, organism-based; summary of the method: as §1
[4] = tested on: Mammalian orthoreovirus 1; assay: Antiviral activity against Reovirus-1 infected in african green monkey Vero cells assessed as inhibition of virus-induced cytopathic effect at 0.32 to 100 uM; assay type: functional, organism-based; summary of the method: as §1
Sindbis virus = assay: Antiviral activity against Sindbis virus infected in african green monkey Vero cells assessed as inhibition of virus-induced cytopathic effect at 0.32 to 100 uM; assay type: functional, organism-based; summary of the method: as §1
Coxsackievirus B4 [5] = assay: Antiviral activity against Coxsackievirus B4 infected in african green monkey Vero cells assessed as inhibition of virus-induced cytopathic effect at 0.32 to 100 uM; assay type: functional, organism-based; summary of the method: as §1
Punta Toro virus = assay: Antiviral activity against Punta Toro virus infected in african green monkey Vero cells assessed as inhibition of virus-induced cytopathic effect at 0.32 to 100 uM; assay type: functional, organism-based; summary of the method: as §1
[6] = tested on: Vesicular stomatitis virus; assay: Antiviral activity against Vesicular stomatitis virus infected in human cervix carcinoma cells assessed as inhibition of virus-induced cytopathic effect at 0.32 to 100 uM; assay type: functional, organism-based
Summary of the method: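 Confluent human cervix carcinoma (HeLa) cultures received 100 CCID50 of VSV together with the compound at 100, 40, 8, 1.6 or 0.32 μM. Cytopathicity was read at the point of full CPE in infected, untreated control wells.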

Felid alphaherpesvirus 1 = assay: Antiviral activity against Feline herpesvirus infected in feline CRFK cells assessed as inhibition of virus-induced cytopathic effect at 0.32 to 100 uM; assay type: functional, organism-based; summary of the method: as §1
Feline coronavirus = assay: Antiviral activity against Feline coronavirus infected in feline CRFK cells assessed as inhibition of virus-induced cytopathic effect at 0.32 to 100 uM; assay type: functional, organism-based; summary of the method: as §1
Influenza A virus [7] = assay: Antiviral activity against Influenza A virus H1N1 infected in MDCK cells assessed as inhibition of virus-induced cytopathic effect at 0.32 to 100 uM; assay type: functional, organism-based
Summary of the method: (§4)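 Confluent MDCK monolayers were infected in the presence of the compound at 100, 40, 8, 1.6 and 0.32 μM. Viral cytopathicity was scored once it was complete in untreated infected control cultures.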

Influenza A virus [8] = assay: Antiviral activity against Influenza A virus H3N2 infected in MDCK cells assessed as inhibition of virus-induced cytopathic effect at 0.32 to 100 uM; assay type: functional, organism-based; summary of the method: as §4
Influenza B virus = assay: Antiviral activity against Influenza B virus infected in MDCK cells assessed as inhibition of virus-induced cytopathic effect at 0.32 to 100 uM; assay type: functional, organism-based; summary of the method: as §4
[9] = tested on: Human immunodeficiency virus 1; assay: Antiviral activity against HIV1 3B infected in human CEM cells assessed as inhibition of virus-induced CEM giant cell formation at 0.32 to 100 uM after 4 days; assay type: functional, organism-based; conditions: CCRF-CEM
Summary of the method: (§5)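 CEM cells (~3 × 10^5 cells/cm³) exposed to 100 CCID50/ml of virus and seeded into wells holding compound dilutions. Incubated 4 days at 37 °C, then giant cell formation examined microscopically.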

[10] = tested on: Human immunodeficiency virus 2; assay: Antiviral activity against HIV2 ROD infected in human CEM cells assessed as inhibition of virus-induced CEM giant cell formation at 0.32 to 100 uM after 4 days; assay type: functional, organism-based; conditions: ISOLATE ROD, CCRF-CEM; summary of the method: as §5
[11] = tested on: Radical scavenging activity; assay: Antioxidant activity assessed as DPPH free radical scavenging activity at 100 uM after 20 mins by spectrophotometric analysis; assay type: functional
Summary of the method: (§6)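 0.05 mM DPPH in absolute ethanol mixed with an equal volume of compound in DMSO (final 100 μM). Shaken and left 20 or 60 min, then absorbance read at 517 nm and percent activity calculated. Three replicates, averaged.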

[12] = tested on: Radical scavenging activity; assay: Antioxidant activity assessed as DPPH free radical scavenging activity at 100 uM after 60 mins by spectrophotometric analysis; assay type: functional; summary of the method: as §6
[13] = Antioxidant activity assessed as inhibition of AAPH-induced linoleic acid lipid peroxidation by measuring conjugated diene hydroperoxide level; assay type: functional; design: concentration or dose not given beside the values; conditions: dose or concentration not given here
Summary of the method: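 Linoleic acid sodium salt (10 μL of 16 mM) in 0.05 M phosphate buffer pH 7.4 at 37 °C. Oxidation started under air with 50 μL of 40 mM AAPH. Conjugated diene hydroperoxide formation followed as absorbance rise at 234 nm; control contains the same DMSO level. At least triplicate.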

Glycine max = assay: Inhibition of soybean LOX assessed as conversion of sodium linoleate to 13- hydroperoxylinoleic acid at 100 uM

SMILES	inhibition [1]	inhibition (Coxsackievirus B4 [2])	IC50 (CCRF-CEM)	IC50 (HCT-116)	IC50 (MCF7)	IC50 (NCI-H460)	inhibition (Human alphaherpesvirus 1)	inhibition (Human alphaherpesvirus 2)	inhibition (Vaccinia virus)	inhibition [3]	inhibition (Human respirovirus 3)	inhibition [4]	inhibition (Sindbis virus)	inhibition (Coxsackievirus B4 [5])	inhibition (Punta Toro virus)	inhibition [6]	inhibition (Felid alphaherpesvirus 1)	Activity [11]	Activity [12]	inhibition [13]	also measured
CC(C(=O)NNC(=O)NNC(=O)NO)c1cccc(Cc2ccccc2)c1 (centres undefined)	inactive	inactive	> 250 µM	> 100 µM	> 100 µM	> 100 µM	inactive	inactive	inactive	inactive	inactive	inactive	inactive	inactive	inactive	inactive	inactive	28%	53%	28%	IC50 (L1210): > 250 µM; IC50 (HeLa): ≥ 250 µM; inhibition (Feline coronavirus): inactive; inhibition (Influenza A virus [7]): inactive; inhibition (Influenza A virus [8]): inactive; inhibition (Influenza B virus): inactive; inhibition [9]: inactive; inhibition [10]: inactive; inhibition (Glycine max): 1%
CC(Cc1ccc(O)c(O)c1)C(C)Cc1ccc(O)c(O)c1 (centres undefined)																		80%	91%		
CC(C(=O)NN)c1cccc(Cc2ccccc2)c1 (centres undefined)	inactive	inactive	150 µM	> 100 µM	> 100 µM	> 100 µM	inactive	inactive	inactive	inactive	inactive	inactive	inactive	inactive	inactive	inactive	inactive	inactive	inactive	6%	IC50 (L1210): 212 µM; IC50 (HeLa): 142 µM; inhibition (Feline coronavirus): inactive; inhibition (Influenza A virus [7]): inactive; inhibition (Influenza A virus [8]): inactive; inhibition (Influenza B virus): inactive; inhibition [9]: inactive; inhibition [10]: inactive; inhibition (Glycine max): 10%
CC(C(=O)NNC(=O)NC1CCCCC1)c1cccc(Cc2ccccc2)c1 (centres undefined)	inactive	inactive	25 µM	22 µM	16 µM	23 µM	inactive	inactive	inactive	inactive	inactive	inactive	inactive	inactive	inactive	inactive	inactive	3%	10%	31%	IC50 (HeLa): 45 µM; inhibition (Feline coronavirus): inactive; inhibition (Influenza A virus [7]): inactive; inhibition (Influenza A virus [8]): inactive; inhibition (Influenza B virus): inactive; inhibition [9]: inactive; inhibition [10]: inactive; inhibition (Glycine max): 10%
CC(C(=O)NNC(=O)NNC(=O)NOCc1ccccc1)c1cccc(Cc2ccccc2)c1 (centres undefined)	inactive	inactive	96 µM	64 µM	19 µM	> 100 µM	inactive	inactive	inactive	inactive	inactive	inactive	inactive	inactive	inactive	inactive	inactive	10%	19%	100%	IC50 (L1210): 102 µM; IC50 (HeLa): 76 µM; inhibition (Feline coronavirus): inactive; inhibition (Influenza A virus [7]): inactive; inhibition (Influenza A virus [8]): inactive; inhibition (Influenza B virus): inactive; inhibition [9]: inactive; inhibition [10]: inactive; inhibition (Glycine max): inactive
CC(C(=O)NNC(=O)NNC(=O)NOCc1ccccc1)c1cccc(Oc2ccccc2)c1 (centres undefined)	inactive	inactive	90 µM	84 µM	26 µM	> 100 µM	inactive	inactive	inactive	inactive	inactive	inactive	inactive	inactive	inactive	inactive	inactive	8%	15%	26%	IC50 (L1210): 103 µM; inhibition (Feline coronavirus): inactive; inhibition (Influenza A virus [7]): inactive; inhibition (Influenza A virus [8]): inactive; inhibition (Influenza B virus): inactive; inhibition [9]: inactive; inhibition [10]: inactive; inhibition (Glycine max): inactive
CC(C)Cc1ccc(C(C)C(=O)NNC(=O)NNC(=O)NOCc2ccccc2)cc1 (centres undefined)	inactive	inactive	106 µM	56 µM	19 µM	71 µM	inactive	inactive	inactive	inactive	inactive	inactive	inactive	inactive	inactive	inactive	inactive	11%	18%	13%	IC50 (HeLa): 98 µM; inhibition (Feline coronavirus): inactive; inhibition (Influenza A virus [7]): inactive; inhibition (Influenza A virus [8]): inactive; inhibition (Influenza B virus): inactive; inhibition [9]: inactive; inhibition [10]: inactive; inhibition (Glycine max): inactive
Cc1c(C)c2c(c(C)c1O)CCC(C)(C(=O)O)O2 (centres undefined)																				63%	

From ChEMBL document CHEMBL2010803, “Novel NSAID 1-acyl-4-cycloalkyl/arylsemicarbazides and 1-acyl-5-benzyloxy/hydroxy carbamoylcarbazides as potential anticancer agents and antioxidants” (Eur J Med Chem, 2012)
